{"data": "Experimental data from different studies", "target": "Serine/threonine-protein kinase PAK 5 (PAK5, Homo sapiens, UniProt Q9P286)", "note": "Lines come from different studies, so protocols differ."}
{"Structure (SMILES)": "CCN(CC)CCNC(=O)c1c(C)[nH]c(/C=C2\\C(=O)Nc3ccc(F)cc32)c1C", "test": "enzyme activity, inhibitor", "conditions": "10 µM", "endpoint": "inhibition", "value": "55%"}
{"Structure (SMILES)": "Cc1ccc(Nc2nccc(N(C)c3ccc4c(C)n(C)nc4c3)n2)cc1S(N)(=O)=O", "test": "cell-free assay, inhibitor", "conditions": "0.5 µM", "endpoint": "remaining signal", "value": "95.4%"}
{"Structure (SMILES)": "Cc1cc(NC(=O)c2cccc3cc(-c4cccc5[nH]nc(N)c45)ccc23)ccc1F", "test": "enzyme activity, inhibitor", "conditions": "0.1 µM", "endpoint": "activity vs control", "value": "88%"}
{"Structure (SMILES)": "Cn1c(=O)n(-c2ccc(C(C)(C)C#N)cc2)c2c3cc(-c4cnc5ccccc5c4)ccc3ncc21", "test": "enzyme activity, inhibitor", "conditions": "10 µM", "endpoint": "remaining activity", "value": "90%"}
{"Structure (SMILES)": "Nc1nc(Nc2ccccc2)sc1C(=O)c1c(F)cccc1F", "test": "enzyme activity, inhibitor", "conditions": "10 µM", "endpoint": "remaining activity", "value": "66%"}
{"Structure (SMILES)": "Cc1ccc(NC(=O)c2ccc(C)c(C(F)(F)F)c2)cc1C#Cc1nn(C2CCC(O)CC2)c2ncnc(N)c12 (centres unmarked)", "test": "cell-free assay", "conditions": "10 µM", "endpoint": "remaining signal", "value": "89%"}
{"Structure (SMILES)": "FC(F)(F)c1ccc2c(c1)nc(-c1cccnc1)n2C1CC1", "test": "cell-free assay, competition with immobilised ligand", "conditions": "1 µM", "endpoint": "remaining binding", "value": "100%"}
{"Structure (SMILES)": "COc1cc(Cl)c(C(=O)N[C@@H](CN[C@H]2CC[C@@H](N)CC2)Cc2ccc(C#N)cc2)cc1-c1ccc(CN[C@H](C)c2ccc(C)cc2)o1", "test": "enzyme activity, inhibitor", "conditions": "1 µM", "endpoint": "remaining activity", "value": "103%"}
{"Structure (SMILES)": "CC(C)(C)c1nc2c(s1)c1nc(N)ncc1c1ccc(NS(=O)(=O)c3c(F)cccc3F)c(F)c12", "test": "enzyme activity, inhibitor, radiometric", "conditions": "1 µM", "endpoint": "remaining activity", "value": "77%"}
{"Structure (SMILES)": "CNC(=O)c1cc(Oc2ccc(NC(=O)Nc3ccc(Cl)c(C(F)(F)F)c3)cc2)ccn1", "test": "enzyme activity, inhibitor", "conditions": "10 µM", "endpoint": "inhibition", "value": "-21%"}
{"Structure (SMILES)": "CN1CC(Oc2cnc(C#N)cc2-c2ccn3nc(NC(=O)C4CC4)cc3c2)C1", "test": "enzyme activity, inhibitor", "conditions": "1 µM", "endpoint": "inhibition", "value": "3%"}
{"Structure (SMILES)": "N#CCCc1ccc2c(c1)-c1[nH]c3ccc([N+](=O)[O-])cc3c1CC(=O)N2", "test": "cell-free assay", "conditions": "0.5 µM", "endpoint": "remaining signal", "value": "60.3%"}
{"Structure (SMILES)": "CCN(CC)c1ccc(C2=NNC(=O)CC2C)cc1[N+](=O)[O-] (centres unmarked)", "test": "enzyme activity, inhibitor", "conditions": "10 µM", "endpoint": "remaining activity", "value": "5%"}
{"Structure (SMILES)": "CC/C(=N\\NC(=O)NCc1cccc(O)c1)c1ccc(O)c(C)c1O", "test": "enzyme activity, inhibitor", "conditions": "0.1 µM", "endpoint": "inhibition", "value": "-3.9%"}
{"Structure (SMILES)": "COc1cc(/C=C/C(=O)CC(=O)/C=C/c2ccc(O)c(OC)c2)ccc1O", "test": "enzyme activity, inhibitor", "conditions": "1 µM", "endpoint": "activity vs control", "value": "108%"}
{"Structure (SMILES)": "Cc1c[nH]c2nccc(Oc3c(F)cc(Nc4cc(Cl)nc(N)n4)cc3F)c12", "test": "cell-free assay, competition with immobilised ligand", "conditions": "0.1 µM", "endpoint": "remaining binding", "value": "92%"}
{"Structure (SMILES)": "O=C1NC(=O)c2cc(Nc3ccc(F)cc3)c(Nc3ccc(F)cc3)cc21", "test": "cell-free assay", "conditions": "0.5 µM", "endpoint": "remaining signal", "value": "96.4%"}
{"Structure (SMILES)": "Cn1nc(C(=O)NCc2ccc(C(=O)O)cc2)cc1-c1ccc2[nH]ccc2c1", "test": "cell-free assay, competition with immobilised ligand", "conditions": "0.1 µM", "endpoint": "remaining binding", "value": "62%"}
{"Structure (SMILES)": "COc1cc2ncnc(Nc3ccc(Oc4ccccc4)c(C)c3C)c2cc1OC", "test": "enzyme activity, inhibitor", "conditions": "1 µM", "endpoint": "inhibition", "value": "3%"}
{"Structure (SMILES)": "COc1ccc2cc(OCC3(C(=O)O)CN(C(=O)c4ccc(F)cc4)C3)ccc2c1", "test": "cell-free assay, competition with immobilised ligand", "conditions": "1 µM", "endpoint": "remaining binding", "value": "100%"}
{"Structure (SMILES)": "Nc1nc(NC2CCCCC2)sc1C(=O)c1ccccc1", "test": "enzyme activity, inhibitor", "conditions": "10 µM", "endpoint": "remaining activity", "value": "103%"}
{"Structure (SMILES)": "C[C@@H]1CN(c2cc(-c3nn(C)c4ccc(OC5(C)CC5)cc34)ncn2)C[C@H](C)O1", "test": "cell-free assay, competition with immobilised ligand", "conditions": "1 µM", "endpoint": "remaining binding", "value": "84%"}
{"Structure (SMILES)": "CCCS(=O)(=O)Nc1ccc(F)c(C(=O)c2c[nH]c3ncc(-c4ccc(Cl)cc4)cc23)c1F", "test": "enzyme activity, inhibitor", "conditions": "1 µM", "endpoint": "inhibition", "value": "< 10%"}
{"Structure (SMILES)": "CCC(=O)N[C@@H]1CC[C@H](C(=O)N(C)c2ccc(-c3nc4ccccc4o3)cc2)C1", "test": "cell-free assay, competition with immobilised ligand", "conditions": "1 µM", "endpoint": "remaining binding", "value": "100%"}
{"Structure (SMILES)": "FC(F)(F)Oc1cccc(-c2cnc3ccc(-c4ccncc4)nn23)c1", "test": "enzyme activity, inhibitor, radiometric", "conditions": "5 µM", "endpoint": "activity vs control", "value": "62%"}
{"Structure (SMILES)": "O=C1NC(c2ccccn2)Sc2ccccc21 (centres unmarked)", "test": "cell-free assay, competition with immobilised ligand", "conditions": "1 µM", "endpoint": "remaining binding", "value": "94%"}
{"Structure (SMILES)": "CN(C)c1nccc(-c2cnc3ncccn23)n1", "test": "binding", "conditions": "1 µM", "endpoint": "remaining binding", "value": "78%"}
{"Structure (SMILES)": "COCCOc1nc(-c2ccc(Cl)nc2)nc2c1CN(C(=O)c1ncn3ccccc13)CC2", "test": "cell-free assay, competition with immobilised ligand", "conditions": "0.1 µM", "endpoint": "remaining binding", "value": "100%"}
{"Structure (SMILES)": "Cc1sc(C(=O)NC2COC2)cc1-n1cc(NC(=O)Nc2c(F)cccc2Cl)cn1", "test": "enzyme activity, inhibitor", "conditions": "10 µM", "endpoint": "remaining activity", "value": "103%"}
